According to ChEMBL document CHEMBL1158537, “Antibacterial activities of aminoglycoside antibiotics-derived cationic amphiphiles. Polyol-modified neomycin B-, kanamycin A-, amikacin-, and neamine-based amphiphiles with potent broad spectrum antibacterial activity” (2010):
≈ marks a conversion by molar mass, not a printed value.

What was measured:
Staphylococcus aureus [1] = assay: Antibacterial activity against methicillin-resistant Staphylococcus aureus ATCC 33592 after 24 hrs by macrobroth dilution method; assay type: functional
In short: (§1)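 Reference strains from the American Type Culture Collection were tested by broth macrodilution following CLSI methodology. The read-out was the minimum inhibitory concentration, reported in μg/mL. The same method was used for the Gram-positive and Gram-negative organisms.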

[2] = test system: Staphylococcus epidermidis; assay: Antibacterial activity against Staphylococcus epidermidis […] after 24 hrs by macrobroth dilution method; assay type: functional
In short: (§2)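 Broth macrodilution was run following CLSI methodology against ATCC reference strains and clinical isolates from the Canadian Intensive Care Unit (CAN-ICU) study, with Gram-positive and Gram-negative organisms tested. The value is the minimum inhibitory concentration, reported in μg/mL.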

[3] = test system: Staphylococcus epidermidis; assay: Antibacterial activity against methicillin-resistant Staphylococcus epidermidis ATCC 14990 after 24 hrs by macrobroth dilution method; assay type: functional
Escherichia coli [4] = assay: Antibacterial activity against Escherichia coli CAN-ICU 63074 after 24 hrs by macrobroth dilution method; assay type: functional; in short: as §2
[5] = test system: Stenotrophomonas maltophilia; assay: Antibacterial activity against Stenotrophomonas maltophilia CAN-ICU 62585 after 24 hrs by macrobroth dilution method; assay type: functional; in short: as §2
Escherichia coli [6] = assay: Antibacterial activity against gentamicin-resistant Escherichia coli ATCC 6174 after 24 hrs by macrobroth dilution method; assay type: functional; in short: as §1
Pseudomonas aeruginosa [7] = assay: Antibacterial activity against Pseudomonas aeruginosa ATCC 27853 after 24 hrs by macrobroth dilution method; assay type: functional; in short: as §2
Acinetobacter baumannii = assay: Antibacterial activity against Acinetobacter baumannii CAN-ICU 63169 after 24 hrs by macrobroth dilution method; assay type: functional; in short: as §2
Streptococcus pneumoniae = assay: Antibacterial activity against Streptococcus pneumoniae ATCC 49619 after 24 hrs by macrobroth dilution method; assay type: functional; in short: as §2
Escherichia coli [8] = assay: Antibacterial activity against Escherichia coli ATCC 25922 after 24 hrs by macrobroth dilution method; assay type: functional; in short: as §1
Pseudomonas aeruginosa [9] = assay: Antibacterial activity against Pseudomonas aeruginosa CAN-ICU 62308 after 24 hrs by macrobroth dilution method; assay type: functional; in short: as §2
Klebsiella pneumoniae = assay: Antibacterial activity against Klebsiella pneumoniae ATCC 13883 after 24 hrs by macrobroth dilution method; conditions: ATCC 13883, 24 h
Staphylococcus aureus [10] = assay: Antibacterial activity against Staphylococcus aureus ATCC 29213 after 24 hrs by macrobroth dilution method; assay type: functional; in short: as §1

Molecule	MIC (Staphylococcus aureus [1]; ATCC 33592, 24 h) [µg/mL]	MIC [2] [µg/mL]	MIC ([3]; ATCC 14990, 24 h) [µg/mL]	MIC (Escherichia coli [4]; CAN-ICU 63074, 24 h) [µg/mL]	MIC ([5]; CAN-ICU 62585, 24 h) [µg/mL]	MIC (Escherichia coli [6]; ATCC 6174, 24 h) [µg/mL]	MIC (Pseudomonas aeruginosa [7]; ATCC 27853, 24 h) [µg/mL]	MIC (Acinetobacter baumannii; CAN-ICU 63169, 24 h) [µg/mL]	MIC (Streptococcus pneumoniae; ATCC 49619, 24 h) [µg/mL]	MIC (Escherichia coli [8]; ATCC 25922, 24 h) [µg/mL]	MIC (Pseudomonas aeruginosa [9]; CAN-ICU 62308, 24 h) [µg/mL]	MIC (Klebsiella pneumoniae) [µg/mL]	MIC (Staphylococcus aureus [10]; ATCC 29213, 24 h) [µg/mL]	further results
NC[C@H]1O[C@H](O[C@H]2[C@H](OC(=O)Nc3ccccc3)[C@@H](OC(=O)Nc3ccccc3)[C@H](N)C[C@@H]2N)[C@H](N)[C@@H](OC(=O)Nc2ccccc2)[C@@H]1OC(=O)Nc1ccccc1.O=C(O)C(F)(F)F	16	8	8	32	64	32	128	256	> 256	32	128	64	16	
NCC[C@H](OC(=O)Nc1ccccc1)C(=O)N[C@@H]1C[C@H](N)[C@@H](C[C@H]2O[C@H](CN)[C@@H](OC(=O)Nc3ccccc3)[C@H](OC(=O)Nc3ccccc3)[C@H]2OC(=O)Nc2ccccc2)[C@H](OC(=O)Nc2ccccc2)[C@H]1O[C@H]1O[C@H](COC(=O)Nc2ccccc2)[C@@H](OC(=O)Nc2ccccc2)[C@H](N)[C@H]1OC(=O)Cc1ccccc1.O=C(O)C(F)(F)F	16	2	2	256	128	256	> 256	256	32	256	256	256	8	
CN(C)c1ccc(NC(=O)OC[C@H]2O[C@H](O[C@@H]3[C@@H](OC(=O)Nc4ccc(N(C)C)cc4)[C@H](O[C@H]4O[C@H](CN)[C@@H](OC(=O)Nc5ccc(N(C)C)cc5)[C@H](OC(=O)Nc5ccc(N(C)C)cc5)[C@H]4OC(=O)Nc4ccc(N(C)C)cc4)[C@@H](N)C[C@H]3N)[C@H](OC(=O)Nc3ccc(N(C)C)cc3)[C@@H](N)[C@@H]2OC(=O)Nc2ccc(N(C)C)cc2)cc1.O=C(O)C(F)(F)F	32	16	32	256	> 256	256	> 256	> 256	> 256	256	256	> 256	16	
CC(C)(C)c1ccc(COC[C@H]2O[C@@H](O[C@@H]3[C@@H](OCc4ccc(C(C)(C)C)cc4)[C@H](N)C[C@H](N)[C@H]3O[C@H]3O[C@H](CN)[C@@H](OCc4ccc(C(C)(C)C)cc4)[C@H](OCc4ccc(C(C)(C)C)cc4)[C@H]3N)[C@H](OCc3ccc(C(C)(C)C)cc3)[C@@H]2O[C@H]2O[C@@H](CN)[C@@H](OCc3ccc(C(C)(C)C)cc3)[C@H](OCc3ccc(C(C)(C)C)cc3)[C@H]2N)cc1.O=C(O)C(F)(F)F	128	64	64	128	> 128	128	256	> 128	256	128	128	> 128	128	
NC[C@@H]1O[C@H](O[C@H]2[C@@H](O)[C@H](O[C@@H]3[C@@H](O)[C@H](N)C[C@H](N)[C@H]3O[C@H]3O[C@H](CN)[C@@H](O)[C@H](O)[C@H]3N)O[C@@H]2CO)[C@H](N)[C@@H](O)[C@@H]1O [FRAMYCETIN]	256 (≈ 416 µM)	0.25 (≈ 0.407 µM)	0.5 (≈ 0.813 µM)		> 512	8 (≈ 13 µM)	512 (≈ 833 µM)	64 (≈ 104 µM)	32 (≈ 52.1 µM)	4 (≈ 6.51 µM)	512 (≈ 833 µM)	1 (≈ 1.63 µM)	1 (≈ 1.63 µM)	
GENTAMICIN		0.25												MIC (Staphylococcus aureus [1]): 2 µg/mL; MIC [3]: 32 µg/mL; MIC (Escherichia coli [4]): 8 µg/mL; MIC [5]: > 512 µg/mL; MIC (Escherichia coli [6]): 128 µg/mL; MIC (Pseudomonas aeruginosa [7]): 8 µg/mL; MIC (Acinetobacter baumannii): 128 µg/mL; MIC (Streptococcus pneumoniae): 4 µg/mL; MIC (Escherichia coli [8]): 1 µg/mL; MIC (Pseudomonas aeruginosa [9]): 128 µg/mL; MIC (Staphylococcus aureus [10]): 1 µg/mL
